This note sets out measurements from ChEMBL document CHEMBL1139389, “Discovery of the Poly(ADP-ribose) polymerase (PARP) inhibitor 2-[(R)-2-methylpyrrolidin-2-yl]-1H-benzimidazole-4-carboxamide (ABT-888) for the treatment of cancer” (J Med Chem, 2009).

Series [1] in a line: Volume of distribution at steady state in Sprague-Dawley rat at 5 mg/kg. The format is ADME, organism-based. Also on record: dose 5 mg/kg. To be noted: in vivo, read-out: Vdss.
Series [2] can be described thus: Clearance in Sprague-Dawley rat at 5 mg/kg. The class given is ADME, organism-based. To be noted: in vivo. Also on record: dose 5 mg/kg.
Series [3] is described as follows: Half life in Beagle dog at 2.5 mg/kg, iv. The class given is ADME, organism-based, Canis lupus familiaris. Also on record: dose 2.5 mg/kg, route intravenous. Conditions: in vivo; call rule not given here.
Series [4] in a line: Clearance in Beagle dog at 2.5 mg/kg. The format is ADME, organism-based, Canis lupus familiaris. Also on record: dose 2.5 mg/kg. To be noted: in vivo.
A short description of series [5]: Oral bioavailability in cynomolgus monkey at 2.5 mg/kg. The class given is ADME, organism-based, Macaca fascicularis. To be noted: in vivo.
The nature of series [6]: AUC in cynomolgus monkey at 2.5 mg/kg, po. To be noted: plasma. Also on record: dose 2.5 mg/kg, route oral. The class given is ADME, organism-based, Macaca fascicularis.
The nature of series [7]: Cmax in cynomolgus monkey at 2.5 mg/kg, po. Also on record: dose 2.5 mg/kg, route oral. To be noted: in vivo. The format is ADME, organism-based, Macaca fascicularis.
Series [8] can be described thus: Clearance in cynomolgus monkey at 2.5 mg/kg. The format is ADME, organism-based, Macaca fascicularis. Also on record: dose 2.5 mg/kg. To be noted: in vivo.
In another series the target is T1, Cytochrome P450 2A6 (Homo sapiens, UniProt P11509).
T1 sequence (P11509 whole entry): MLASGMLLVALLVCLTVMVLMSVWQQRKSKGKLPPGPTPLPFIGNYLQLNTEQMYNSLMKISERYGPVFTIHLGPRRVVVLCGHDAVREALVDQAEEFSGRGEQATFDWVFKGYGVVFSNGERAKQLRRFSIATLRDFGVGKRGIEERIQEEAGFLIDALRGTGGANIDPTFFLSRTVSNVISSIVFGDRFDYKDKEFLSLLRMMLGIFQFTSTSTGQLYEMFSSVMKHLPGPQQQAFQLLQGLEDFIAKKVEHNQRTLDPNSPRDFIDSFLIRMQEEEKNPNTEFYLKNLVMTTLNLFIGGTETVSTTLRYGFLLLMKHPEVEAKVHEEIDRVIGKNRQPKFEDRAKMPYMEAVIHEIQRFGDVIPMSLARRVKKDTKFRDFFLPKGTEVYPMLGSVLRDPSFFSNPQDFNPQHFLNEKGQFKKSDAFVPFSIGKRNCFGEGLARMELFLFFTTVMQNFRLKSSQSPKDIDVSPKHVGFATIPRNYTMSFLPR
Kind of series: Inhibition of CYP2A6 in human liver microsomes. The class given is ADME, Microsome. Background: Liver microsomes are a subcellular fraction often used to study metabolism.

A further series has as its target Cytochrome P450 2C9 (Homo sapiens, UniProt P11712). Kind of series: Inhibition of CYP2C9 in human liver microsomes. The class given is ADME, Microsome.
Series [9] concerns B16-F10. Kind of series: Antitumor activity against mouse B16F10 cells xenografted in C57BL/6 mouse assessed as tumor volume at 12.5 mg/kg/day, po after 14 days. The format is functional.
Series [10] deals with B16-F10. Kind of series: Potentiation of temozolomide-induced cytotoxicity against mouse B16F10 cells xenografted in C57BL/6 mouse assessed as growth inhibition at 12.5 mg/kg/day, po after 17 days relative to temozolomide monotherapy. The format is functional. An outline of the steps:
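B16F10 syngeneic model: 6×10^4 cells in 50% matrigel injected sc into the flank of 6–8 week old female C57BL/6 mice (20 g), allocated to groups by injection order. Inhibitor given po bid days 6–11 at 1, 5 or 12.5 mg/kg/day; temozolomide 50 mg/kg/day po qd days 6–11. Tumor volume by caliper as L×W²/2; TGI versus temozolomide alone.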

For another series, the system named is MX1. The series can be described thus: Potentiation of cyclophosphamide-induced cytotoxicity against human MX1 cells xenografted in SCID mouse assessed as growth inhibition at 25 mg/kg/day, sc osmotic minipump after 48 days relative to cyclophosphamide monotherapy. To be noted: route subcutaneous. The format is functional. The method in brief: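 Female SCID mice bearing sc MX-1 brei (0.2 cc of 1:10, day 0), size-matched on day 15, 10 per group. Inhibitor 5, 12.5 or 25 mg/kg/day by sc osmotic minipump for 14 days from day 18; cyclophosphamide 12.5 mg/kg ip on days 20, 24 and 28. Volumes from caliper L×W²/2; TGI versus cyclophosphamide alone.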
For orientation: In xenograft studies the graft and the host belong to different species.

A short description of series [11]: Half life in CD1 mouse at 3 mg/kg, iv. Also on record: dose 3 mg/kg, route intravenous. Conditions: in vivo. The class given is ADME, organism-based. The method in brief:
(§1)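 Mouse PK: oral dose 10 mg/kg in 2.5% EtOH, 1 drop Tween-80, 25% PEG400 in PBS; iv dose 3 mg/kg in 2.5% EtOH, 5% DMSO, 1 drop Tween-80, 25% PEG400 in PBS. Oral bioavailability, iv half-life, oral AUC and Cmax derived from plasma profiles.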

Series [12] can be described thus: Cmax in CD1 mouse at 10 mg/kg, po. The class given is ADME, organism-based. Also on record: dose 10 mg/kg, route oral. Conditions: in vivo. The method in brief:
as §1

The nature of series [13]: Clearance in CD1 mouse at 10 mg/kg. Conditions: in vivo. The format is ADME, organism-based. Also on record: dose 10 mg/kg. The method in brief:
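Mouse pharmacokinetics. Oral dose of 10 mg/kg in 2.5% EtOH, 1 drop Tween-80 and 25% PEG400 in PBS. Intravenous dose of 3 mg/kg in 2.5% EtOH, 5% DMSO, 1 drop Tween-80 and 25% PEG400 in PBS.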

A short description of series [14]: Oral bioavailability in Sprague-Dawley rat at 5 mg/kg. To be noted: in vivo. The class given is ADME, organism-based.

Molecules are shown by their SMILES.

Sequence of Cytochrome P450 2C9 (P11712 whole entry): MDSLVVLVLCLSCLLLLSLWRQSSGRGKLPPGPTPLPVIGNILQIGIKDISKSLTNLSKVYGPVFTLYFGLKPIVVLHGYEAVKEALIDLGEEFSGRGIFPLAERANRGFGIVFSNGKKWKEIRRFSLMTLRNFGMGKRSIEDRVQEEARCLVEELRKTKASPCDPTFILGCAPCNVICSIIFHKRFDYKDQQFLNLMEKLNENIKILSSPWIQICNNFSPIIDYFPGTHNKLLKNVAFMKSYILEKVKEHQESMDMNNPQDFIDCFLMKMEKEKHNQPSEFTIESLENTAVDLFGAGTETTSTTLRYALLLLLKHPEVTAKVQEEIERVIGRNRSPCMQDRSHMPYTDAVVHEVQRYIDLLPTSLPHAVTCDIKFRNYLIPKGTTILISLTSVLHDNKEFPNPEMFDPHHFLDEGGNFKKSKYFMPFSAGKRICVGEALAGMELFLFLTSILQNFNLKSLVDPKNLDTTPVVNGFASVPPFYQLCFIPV

Broadly, the clearance is the rate of elimination divided by the concentration. As usually defined, the half-life is how long it takes for the measured level to halve. As a reminder, the bioavailability is the share of a dose that reaches the circulation, judged against a reference dose that is usually intravenous. What is called AUC is the area under the concentration-time curve, a measure of exposure. One may read the Cmax as the highest concentration seen after dosing. What is called TGI is the reduction of tumour growth relative to the control group. In the case of `C[C@]1(c2nc3c(C(N)=O)cccc3[nH]2)CCCN1` [VELIPARIB], in [1], the Vd stood at 3.6 L/kg. Moreover, the clearance in [2] is 33.3 mL/min/kg; in series [4] it was 10 mL/min/kg; in series [8], 18.3 mL/min/kg; in series [13] it was 68.3 mL/min/kg. The values for the half-life in series [3] and in series [11] were 2.7 h and 1.6 h, respectively. In addition, the bioavailability in series [5] turned out to be 56%; in [14], 61%. For the same compound, in series [6], the AUC came out at 1300 ng·h/mL. Further, the figures for the Cmax in series [7] and in series [12] were 300 ng/mL and 1600 ng/mL, respectively. The Activity entry on Cytochrome P450 2A6 was “Not Active”; at Cytochrome P450 2C9, “Not Active”; in the series on B16-F10 [9], 2452 mm3. The inhibition of tumour growth (TGI) in the series with B16-F10 [10] is recorded as 64%; in the series with MX1 it was 61%.
